The source of these data is ChEMBL document CHEMBL5136958, “The development of HEC-866 and its analogues for the treatment of idiopathic pulmonary fibrosis” (RSC Med Chem, 2021).

Data set [1] is described as follows: Clearance in cynomolgus monkey at 1 mg/kg, iv by LC-MS/MS analysis. It counts as ADME, organism-based, Macaca fascicularis. Particulars: in vivo.
The next data set addresses Cytochrome P450 3A4 (Homo sapiens, UniProt P08684). The data set is described as follows: Inhibition of CYP3A4 in human liver microsomes by LC-MS/MS analysis. Format: ADME, Microsome. The method, boiled down:
(§1)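 Human microsomes incubated with CYP-specific substrates (1A2, 2C9, 2C19, 2D6, 3A4) and test compound at 0.0–10 μM; IC50 determined.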
Background: Liver microsomes are a subcellular fraction often used to study metabolism.

The test system of another data set is HFL1. The data set is described as follows: Antiproliferative activity against human HFL1 cells assessed as reduction in cell proliferation measured after 24 hrs by CCK-8 assay. Format: functional, cell-based. The following applies: HFL1, 24 h. In outline: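 Human fetal lung fibroblasts (HFL-1); growth inhibition quantified with CCK-8; IC50 averaged from 3 experiments, each in duplicate.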

The nature of data set [2]: AUC(infinity) in Sprague-Dawley rat model of bleomycin-induced pulmonary fibrosis at 2 mg/kg, iv by LC-MS/MS analysis. Format: ADME, organism-based. Details: time infinity, dose 2 mg/kg, route iv. Particulars: in vivo. In outline:
(§2)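 Male Sprague-Dawley rats with induced pulmonary fibrosis; single i.v. (2.0 mg kg⁻¹) or p.o. (5.0 mg kg⁻¹) administration. Plasma samples stored at −70 °C; the supernatant was analysed by LC-MS/MS for PK parameters.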

Data set [3] is described as follows: Volume of distribution at steady state in dog at 1 mg/kg, iv by LC-MS/MS analysis. It counts as ADME, organism-based, Canis lupus familiaris. The following applies: in vivo, read-out: Vdss.
The target in data set [4] is Voltage-gated inwardly rectifying potassium channel KCNH2 (Homo sapiens, UniProt Q12809). Briefly: Inhibition of human ERG stably expressed in CHO cells by automated Qpatch clamp method. Format: toxicity, cell-based. The method, boiled down: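 CHO cell line stably transfected with hERG cDNA expressing hERG channels; channel inhibition measured, IC50 reported.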
In general terms: In patch-clamp work, channel activity is measured electrically.

The nature of data set [5]: Volume of distribution at steady state in cynomolgus monkey at 1 mg/kg, iv by LC-MS/MS analysis. Format: ADME, organism-based, Macaca fascicularis. Particulars: in vivo, read-out: Vdss.
Data set [6] is described as follows: Half life in cynomolgus monkey at 5 mg/kg, po by LC-MS/MS analysis. It counts as ADME, organism-based, Macaca fascicularis. Particulars: in vivo.
Data set [7] can be described thus: Cmax in cynomolgus monkey at 5 mg/kg, po by LC-MS/MS analysis. Format: ADME, organism-based, Macaca fascicularis. Set-up: dose 5 mg/kg, route po. Particulars: in vivo.
The nature of data set [8]: Half life in cynomolgus monkey at 1 mg/kg, iv by LC-MS/MS analysis. Format: ADME, organism-based, Macaca fascicularis. Particulars: in vivo.
A short description of data set [9]: AUC(infinity) in Sprague-Dawley rat model of bleomycin-induced pulmonary fibrosis at 5 mg/kg, po by LC-MS/MS analysis. It counts as ADME, organism-based. Set-up: time infinity, dose 5 mg/kg, route po. Particulars: in vivo. The method, boiled down:
as §2

Data set [10] can be described thus: AUClast in cynomolgus monkey at 5 mg/kg, po by LC-MS/MS analysis. Format: ADME, organism-based, Macaca fascicularis. Set-up: time 0 - last, dose 5 mg/kg, route po. The following applies: in vivo.
Data set [11] in a line: Cmax in Sprague-Dawley rat model of bleomycin-induced pulmonary fibrosis at 5 mg/kg, po by LC-MS/MS analysis. Format: ADME, organism-based. Set-up: dose 5 mg/kg, route po. Particulars: in vivo. The method, boiled down: as §2
Data set [12] in a line: Intrinsic clearance in rat liver microsomes by LC-MS/MS analysis. Format: ADME, Microsome. The following applies: read-out: CLH. The method, boiled down: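 Liver microsomes were incubated with the compound at 37 °C with NADPH as cofactor and sampled at 0, 5, 15, 30 and 60 min. Half-life (min) and in vitro CLint (mL min⁻¹ kg) were derived from these samples.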
The nature of data set [13]: Toxicity in po dosed Sprague-Dawley rat administered once daily for 28 days. The following applies: in vivo, time 28 day. It counts as organism-based.
A further data set addresses Cytochrome P450 2C9 (Homo sapiens, UniProt P11712). Briefly: Inhibition of CYP2C9 in human liver microsomes by LC-MS/MS analysis. Format: ADME, Microsome. In outline: as §1
The nature of data set [14]: Clearance in Sprague-Dawley rat model of bleomycin-induced pulmonary fibrosis at 2 mg/kg, iv by LC-MS/MS analysis. The following applies: in vivo. It counts as ADME, organism-based. The method, boiled down: as §2
The nature of data set [15]: Oral bioavailability in cynomolgus monkey at 5 mg/kg by LC-MS/MS analysis. Format: ADME, organism-based, Macaca fascicularis. The following applies: in vivo.
The nature of data set [16]: Tmax in Sprague-Dawley rat model of bleomycin-induced pulmonary fibrosis at 5 mg/kg, po by LC-MS/MS analysis. It counts as ADME, organism-based. Particulars: in vivo. The method, boiled down:
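Male Sprague-Dawley rats with induced pulmonary fibrosis were dosed 2.0 mg kg⁻¹ i.v. or 5.0 mg kg⁻¹ p.o. Plasma was stored at -70 °C, and the supernatant was analysed by LC-MS/MS.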

Cytochrome P450 3A4, sequence (P08684 whole entry): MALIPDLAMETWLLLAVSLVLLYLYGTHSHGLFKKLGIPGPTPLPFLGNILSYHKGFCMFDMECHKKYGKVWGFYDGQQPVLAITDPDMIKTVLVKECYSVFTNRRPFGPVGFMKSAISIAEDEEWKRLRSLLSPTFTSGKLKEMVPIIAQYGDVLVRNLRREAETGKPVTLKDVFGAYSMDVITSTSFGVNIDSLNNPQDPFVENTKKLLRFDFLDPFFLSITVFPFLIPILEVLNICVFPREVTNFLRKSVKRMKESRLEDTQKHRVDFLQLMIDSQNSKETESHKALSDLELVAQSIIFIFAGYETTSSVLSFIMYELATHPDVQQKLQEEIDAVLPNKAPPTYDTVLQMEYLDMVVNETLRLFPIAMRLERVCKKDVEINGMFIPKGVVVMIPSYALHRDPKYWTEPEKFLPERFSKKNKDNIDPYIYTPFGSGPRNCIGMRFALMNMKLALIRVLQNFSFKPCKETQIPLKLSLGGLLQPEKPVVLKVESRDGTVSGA
Voltage-gated inwardly rectifying potassium channel KCNH2, sequence (Q12809 whole entry): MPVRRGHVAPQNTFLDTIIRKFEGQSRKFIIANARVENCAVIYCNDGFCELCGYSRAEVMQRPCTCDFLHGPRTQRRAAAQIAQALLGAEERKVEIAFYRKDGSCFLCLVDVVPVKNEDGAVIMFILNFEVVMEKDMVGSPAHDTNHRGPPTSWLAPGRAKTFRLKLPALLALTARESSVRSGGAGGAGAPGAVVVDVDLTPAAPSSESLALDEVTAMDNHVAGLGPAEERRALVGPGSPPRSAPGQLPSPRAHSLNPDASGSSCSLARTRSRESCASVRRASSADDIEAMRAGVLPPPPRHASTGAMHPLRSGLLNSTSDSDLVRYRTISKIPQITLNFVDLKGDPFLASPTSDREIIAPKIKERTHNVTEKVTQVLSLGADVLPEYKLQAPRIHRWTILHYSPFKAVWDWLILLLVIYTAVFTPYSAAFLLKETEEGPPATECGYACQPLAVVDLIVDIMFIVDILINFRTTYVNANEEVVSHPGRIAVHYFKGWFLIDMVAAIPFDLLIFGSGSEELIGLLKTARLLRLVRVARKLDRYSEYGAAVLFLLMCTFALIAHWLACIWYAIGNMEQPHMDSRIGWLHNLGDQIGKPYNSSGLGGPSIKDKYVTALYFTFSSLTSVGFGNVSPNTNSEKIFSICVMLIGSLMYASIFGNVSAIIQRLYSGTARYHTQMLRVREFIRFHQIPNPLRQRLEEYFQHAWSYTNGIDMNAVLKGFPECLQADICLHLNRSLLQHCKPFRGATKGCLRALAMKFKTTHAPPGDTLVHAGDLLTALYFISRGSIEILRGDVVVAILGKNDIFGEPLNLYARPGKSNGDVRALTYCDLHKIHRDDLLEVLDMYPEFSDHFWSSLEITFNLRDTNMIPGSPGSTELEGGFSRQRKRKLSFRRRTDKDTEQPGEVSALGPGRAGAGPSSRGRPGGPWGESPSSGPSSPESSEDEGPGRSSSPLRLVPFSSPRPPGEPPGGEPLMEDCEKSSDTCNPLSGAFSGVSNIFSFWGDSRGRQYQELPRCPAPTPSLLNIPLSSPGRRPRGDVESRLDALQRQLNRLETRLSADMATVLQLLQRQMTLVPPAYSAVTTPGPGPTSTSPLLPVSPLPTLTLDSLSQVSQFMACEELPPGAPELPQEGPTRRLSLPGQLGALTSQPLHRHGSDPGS
Cytochrome P450 2C9, sequence (P11712 whole entry): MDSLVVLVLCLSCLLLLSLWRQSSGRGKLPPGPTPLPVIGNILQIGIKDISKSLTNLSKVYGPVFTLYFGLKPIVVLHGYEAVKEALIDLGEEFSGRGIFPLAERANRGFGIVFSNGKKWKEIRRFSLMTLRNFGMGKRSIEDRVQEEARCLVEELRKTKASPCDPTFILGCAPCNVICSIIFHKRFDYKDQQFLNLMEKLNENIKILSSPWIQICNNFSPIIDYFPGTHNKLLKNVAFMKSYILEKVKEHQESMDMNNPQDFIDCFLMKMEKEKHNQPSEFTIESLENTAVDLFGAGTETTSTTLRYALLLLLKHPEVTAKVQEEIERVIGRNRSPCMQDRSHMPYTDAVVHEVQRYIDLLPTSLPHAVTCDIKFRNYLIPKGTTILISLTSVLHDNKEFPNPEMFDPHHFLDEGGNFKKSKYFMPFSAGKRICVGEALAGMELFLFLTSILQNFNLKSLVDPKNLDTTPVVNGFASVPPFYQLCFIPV

With `Cc1cc(=O)n(-c2ccc(N3CCC(Cc4ccc(Cl)c(F)c4)CC3)c(Cl)c2)c(C)n1`, the clearance (in general, the volume of plasma or blood freed of the substance per unit of time) in data set [1] was 3.33 mL/min/kg; in [14] it was 4.33 mL/min/kg. Besides, the IC50 (usually the concentration needed to halve the response being measured) at Cytochrome P450 3A4 is greater than 10 µM; with HFL1, 60 µM; in [4], greater than 30 µM; at Cytochrome P450 2C9 it was greater than 10 µM. Further, the area under the curve AUC(0-inf) (usually the area under the concentration-time curve extrapolated to infinity) in [2] came to 7980 ng·h/mL; in data set [9], 17100 ng·h/mL. In addition, the Vd in data set [3] was determined as 1.8 L/kg; in data set [5], 3.9 L/kg. Also, the figures for the half-life in data set [6] and in [8] were 14 h and 16 h, respectively. Moreover, the Cmax (as a rule, the maximum level reached in the sampled fluid or tissue) amounted to 1060 ng/mL in data set [7] and 1120 ng/mL in data set [11]. The exposure AUC(0-t) (as a rule, exposure summed from dosing to a finite time, without extrapolation to infinity) in [10] is 12900 ng·h/mL. The CLint scaled in data set [12] is 24.2 mL/min/kg. The same compound gave an MTD at 672 h in data set [13] greater than 500 mg/kg. In addition, the bioavailability (as a rule, dose-corrected exposure relative to a reference, in per cent) in data set [15] stood at 72%. In data set [16], the time to peak (Tmax) (commonly the time at which the peak concentration occurs) came out at 1.7 h.
